Data taken from the RNAGym collection of RNA variant scans (doi:10.1002/anie.201605470).

B1: Osa-1-4 twister ribozyme (parent)
chain: CCGCCUAACACUGCCAAUGCCGGUCCCAAGCCCGGAUAAAAGUGGAGGGGGCGG

Variants of: B1
Experiment: self-cleavage, relative activity (ratio to wild type); higher = more cleavage; co-transcriptional
Summary of the method: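 A DNA template for a 54-nucleotide Oryza sativa twister ribozyme was synthesised with 97 % wild-type base and 1 % of each other base at the 48 positions downstream of the cleavage site. It was transcribed in vitro for 2 h at 37 °C, allowing co-transcriptional self-cleavage, then reverse-transcribed with a template-switching oligonucleotide, PCR-amplified and deep-sequenced. Cleavage status was scored from reads with or without upstream sequence. Relative activity is fraction cleaved normalised to wild type.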

CCGCCUAACACUGCCAAUGCCGGUCCCAAUCCCGGAUAAAAGUGGAGGCGGCGG [G30U G49C] and CCGCCUAACACUGCCAAUGCCGGUCCCAAUCCCGGAUAAAAGUGGAGGAGGCGG [G30U G49A] are the same in self-cleavage: 0.02 for the first, 0.02 for the second.

CCGCCUAACACUGCCAAUGCCGGUCCCAAUCCCGGAUAAAAGUGGAGGUGGCGG [G30U G49U] and CCGCCUAACACUGCCAAUGCCGGUCCCAAUCCCGGAUAAAAGUGGAGGGGGCCG [G30U G53C] are the same in self-cleavage: 0.03 for the first, 0.03 for the second.

CCGCCUAACACUGCCAAUGCCGGUCCCAAUCCCGGAUAAAAGUGGAGGGGGCUG [G30U G53U] and CCGCCUAACACUGCCAAUGCCGGUCCCAAUCCCGGAUAAAAGUGGAGGGGGCAG [G30U G53A] are the same in self-cleavage: 0.04 for the first, 0.04 for the second.

Compared with CCGCCUAACACUGCCAAUGCCGGUCCCAAUCCCGGAUAAAAAUGGAGGGGGCGG [G30U G42A], CCGCCUAACACUGCCAAUGCCGGUCCCAAUCCCGGAUAAAACUGGAGGGGGCGG [G30U G42C] is lower in self-cleavage: 0.04 for the first, 0.03 for the second.

First: CCGCCUAACACUGCCAAUGCCGGUCCCAAUCCCGGAUAAAAUUGGAGGGGGCGG [G30U G42U]
Second: CCGCCUAACACUGCCAAUGCCGGUCCCAAGACAGGAUAAAAGUGGAGGGGGCGG [C31A C33A]
The self-cleavage of the first is lower: 0.02 for the first, 0.05 for the second.

Compared with CCGCCUAACACUGCCAAUGCCGGUCCCAAGACUGGAUAAAAGUGGAGGGGGCGG [C31A C33U], CCGCCUAACACUGCCAAUGCCGGUCCCAAGACGGGAUAAAAGUGGAGGGGGCGG [C31A C33G] is lower in self-cleavage: 0.03 for the first, 0.02 for the second.

CCGCCUAACACUGCCAAUGCCGGUCCCAACCCCGGAUAAAAGUGGAGGGGGCGU [G30C G54U] and CCGCCUAACACUGCCAAUGCCGGUCCCAACCCCGGAUAAAAGUGGAGGGGGCGA [G30C G54A] are the same in self-cleavage: 0.05 for the first, 0.05 for the second.

First: CCGCCUAACACUGCCAAUGCCGGUCCCAACCCCGGAUAAAAGUGGAGGGGGCGC [G30C G54C]
Second: CCGCCUAACACUGCCAAUGCCGGUCCCAACCCCGGAUAAAAGUGGAGGGUGCGG [G30C G50U]
The self-cleavage of the first is lower: 0.04 for the first, 0.05 for the second.

Going from CCGCCUAACACUGCCAAUGCCGGUCCCAACCCCGGAUAAAAGUGGAGGGAGCGG [G30C G50A] to CCGCCUAACACUGCCAAUGCCGGUCCCAACCCCGGAUAAAAGUGGAGGGCGCGG [G30C G50C], the self-cleavage rises from 0.04 to 0.05.

CCGCCUAACACUGCCAAUGCCGGUCCCAAGACCGGAUAAAAGUGGAGGGGGAGG [C31A C52A] and CCGCCUAACACUGCCAAUGCCGGUCCCAAGACCGGAUAAAAGUGGAGGGGGUGG [C31A C52U] are the same in self-cleavage: 0.05 for the first, 0.05 for the second.

Compared with CCGCCUAACACUGCCAAUGCCGGUCCCAAGACCGGAUAAAAGUGGAGGGGGGGG [C31A C52G], CCGCCUAACACAGCCAAUGCCGGUCCCAACCCCGGAUAAAAGUGGAGGGGGCGG [G30C U12A] is higher in self-cleavage: 0.05 for the first, 0.06 for the second.

Going from CCGCCUAACACGGCCAAUGCCGGUCCCAACCCCGGAUAAAAGUGGAGGGGGCGG [G30C U12G] to CCGCCUAACACCGCCAAUGCCGGUCCCAACCCCGGAUAAAAGUGGAGGGGGCGG [G30C U12C], the self-cleavage falls from 0.1 to 0.03.

First: CCGCCUAAUACUGCCAAUGCCGGUCCCAAGACCGGAUAAAAGUGGAGGGGGCGG [C31A C9U]
Second: CCGCCUAAGACUGCCAAUGCCGGUCCCAAGACCGGAUAAAAGUGGAGGGGGCGG [C31A C9G]
The self-cleavage of the first is lower: 0.03 for the first, 0.04 for the second.

Compared with CCGCCUAAAACUGCCAAUGCCGGUCCCAAGACCGGAUAAAAGUGGAGGGGGCGG [C31A C9A], CCGCCUAACACUGCCAAUGCCGGUCCCAAUCCCGGAUAAAAGUGGAGGGGUCGG [G30U G51U] is higher in self-cleavage: 0.02 for the first, 0.03 for the second.

First: CCGCCUAACACUGCCAAUGCCGGUCCCAAUCCCGGAUAAAAGUGGAGGGGACGG [G30U G51A]
Second: CCGCCUAACACUGCCAAUGCCGGUCCCAAUCCCGGAUAAAAGUGGAGGGGCCGG [G30U G51C]
The self-cleavage of the first is higher: 0.05 for the first, 0.03 for the second.

CCGCCUAACACCGCCAAUGCCGGUCCCAAUCCCGGAUAAAAGUGGAGGGGGCGG [G30U U12C] and CCGCCUAACACGGCCAAUGCCGGUCCCAAUCCCGGAUAAAAGUGGAGGGGGCGG [G30U U12G] are the same in self-cleavage: 0.03 for the first, 0.03 for the second.

CCGCCUAACACAGCCAAUGCCGGUCCCAAUCCCGGAUAAAAGUGGAGGGGGCGG [G30U U12A] and CCGCCUAACACUGCCAAUGCCGGUCCCAAUCCCGCAUAAAAGUGGAGGGGGCGG [G30U G35C] are the same in self-cleavage: 0.03 for the first, 0.03 for the second.

CCGCCUAACACUGCCAAUGCCGGUCCCAAUCCCGUAUAAAAGUGGAGGGGGCGG [G30U G35U] and CCGCCUAACACUGCCAAUGCCGGUCCCAAUCCCGAAUAAAAGUGGAGGGGGCGG [G30U G35A] are the same in self-cleavage: 0.04 for the first, 0.04 for the second.

First: CCGCCUAACACUGCCAAUGCCGGUCCCAACCCCGGAUAAAAGGGGAGGGGGCGG [G30C U43G]
Second: CCGCCUAACACUGCCAAUGCCGGUCCCAACCCCGGAUAAAAGCGGAGGGGGCGG [G30C U43C]
The self-cleavage of the first is higher: 0.05 for the first, 0.04 for the second.

Compared with CCGCCUAACACUGCCAAUGCCGGUCCCAACCCCGGAUAAAAGAGGAGGGGGCGG [G30C U43A], CCGCCUAACACUGCCAAAGCCGGUCCCAAUCCCGGAUAAAAGUGGAGGGGGCGG [G30U U18A] is lower in self-cleavage: 0.05 for the first, 0.03 for the second.

CCGCCUAACACUGCCAACGCCGGUCCCAAUCCCGGAUAAAAGUGGAGGGGGCGG [G30U U18C] and CCGCCUAACACUGCCAAGGCCGGUCCCAAUCCCGGAUAAAAGUGGAGGGGGCGG [G30U U18G] are the same in self-cleavage: 0.04 for the first, 0.04 for the second.

Going from CCGCCUAACACUGCCAAUACCGGUCCCAAGACCGGAUAAAAGUGGAGGGGGCGG [C31A G19A] to CCGCCUAACACUGCCAAUCCCGGUCCCAAGACCGGAUAAAAGUGGAGGGGGCGG [C31A G19C], the self-cleavage falls from 0.04 to 0.02.

CCGCCUAACACUGCCAAUGCCGGUCCCAAUCCCUGAUAAAAGUGGAGGGGGCGG [G30U G34U] and CCGCCUAACACUGCCAAUGCCGGUCCCAAUCCCAGAUAAAAGUGGAGGGGGCGG [G30U G34A] are the same in self-cleavage: 0.04 for the first, 0.04 for the second.

Going from CCGCCUAACACUGCCAAUGCCGGUCCCAAUCCCCGAUAAAAGUGGAGGGGGCGG [G30U G34C] to CCGCCUAACACUGCCAAUGCCGGUCCCAAUCCCGGAUAAAAGUGGACGGGGCGG [G30U G47C], the self-cleavage falls from 0.05 to 0.01.
